Laboratory results from ChEMBL document CHEMBL1287654, “Anticancer activity of N-bis(trifluoromethyl)alkyl-N'-(polychlorophenyl) and N'-(1,2,4-triazolyl) ureas” (2010).

Tests used:
Assay type in all cases: functional
[1] = tested on: MCF7; assay: Growth inhibition of human MCF7 cells assessed as cell growth at 100 uM after 48 hrs by sulforhodamine B assay relative to control; details: MCF7, 48 h, read-out: Activity
Outline: (§1)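 One-dose pre-test on MCF7, NCI-H460 and SF-268. Cells were inoculated and pre-incubated on a microtiter plate, then given a single 10^-4 M dose and incubated 48 h. Growth was read spectrophotometrically and expressed as percent of untreated control cells; negative values indicate cell kill.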

[2] = tested on: SF-268; assay: Growth inhibition of human SF268 cells assessed as cell growth at 100 uM after 48 hrs by sulforhodamine B assay relative to control; details: SF-268, 48 h, read-out: Activity; outline: as §1
[3] = tested on: NCI-H460; assay: Growth inhibition of human NCI-H460 cells assessed as cell growth at 100 uM after 48 hrs by sulforhodamine B assay relative to control; details: NCI-H460, 48 h, read-out: Activity; outline: as §1
[4] = Growth inhibition of human leukemia cell after 48 hrs by sulforhodamine B assay
Outline: (§2)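 Subpanel median growth inhibitory concentration: the average sensitivity of each tumor-type subpanel of the NCI 60-cell-line panel, derived from per-cell-line GI50 values. GI50 values came from a five log dose range and are expressed as log molar concentration for 50% net growth inhibition.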

[5] = tested on: MDA-MB-435; assay: Growth inhibition of human MDA-MB-435 cells after 48 hrs by sulforhodamine B assay; details: MDA-MB-435, 48 h
Outline: (§3)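 NCI 60-cell-line main test over a five-log dose range. GI50 is the molar concentration giving half-growth inhibition, reported as log molar. Subpanel values are median GI50 across that subpanel's lines. Where 50% inhibition was not reached within the tested interval, the highest tested concentration was used.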

[6] = Growth inhibition of human breast cancer cell after 48 hrs by sulforhodamine B assay; details: Cancer cell lines; outline: as §2
[7] = Growth inhibition of human melanoma cell after 48 hrs by sulforhodamine B assay; outline: as §2
[8] = Growth inhibition of human colon cancer cell after 48 hrs by sulforhodamine B assay; details: Cancer cell lines; outline: as §2
[9] = Growth inhibition of human renal cancer cell after 48 hrs by sulforhodamine B assay; details: Cancer cell lines; outline: as §2
[10] = tested on: 786-0; assay: Growth inhibition of human 786-0 cells after 48 hrs by sulforhodamine B assay; details: 786-0, 48 h; outline: as §3
[11] = Growth inhibition of human CNS cancer cell after 48 hrs by sulforhodamine B assay; details: Cancer cell lines; outline: as §3
[12] = tested on: NCI-H226; assay: Growth inhibition of human NCI-H226 cells after 48 hrs by sulforhodamine B assay; details: NCI-H226, 48 h; outline: as §3
[13] = tested on: UACC-257; assay: Growth inhibition of human UACC257 cells after 48 hrs by sulforhodamine B assay; details: UACC-257, 48 h
Outline: (§4)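 NCI 60-cell-line main screen across nine tumor types, with five log dose range per compound. GI50 is the molar concentration giving half growth inhibition, reported as the log of the molar concentration that inhibits 50% net cell growth.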

[14] = Growth inhibition of human prostate cancer cell after 48 hrs by sulforhodamine B assay; details: Cancer cell lines; outline: as §2
[15] = tested on: SK-MEL-2; assay: Growth inhibition of human SK-MEL-2 cells after 48 hrs by sulforhodamine B assay; details: SK-MEL-2, 48 h; outline: as §3
[16] = Growth inhibition of human non-small lung cancer cell after 48 hrs by sulforhodamine B assay; details: Cancer cell lines; outline: as §2
[17] = tested on: MCF7; assay: Growth inhibition of human MCF7 cells after 48 hrs by sulforhodamine B assay; details: MCF7, 48 h; outline: as §3
[18] = Growth inhibition of human ovarian cancer cell after 48 hrs by sulforhodamine B assay; details: Cancer cell lines; outline: as §2
[19] = tested on: A549; assay: Growth inhibition of human A549 cells after 48 hrs by sulforhodamine B assay; details: A549, 48 h; outline: as §3
[20] = tested on: BT-549; assay: Growth inhibition of human BT549 cells after 48 hrs by sulforhodamine B assay; details: BT-549, 48 h; outline: as §3
[21] = tested on: HOP-62; assay: Growth inhibition of human HOP62 cells after 48 hrs by sulforhodamine B assay; details: HOP-62, 48 h; outline: as §3
[22] = tested on: HCT-15; assay: Growth inhibition of human HCT15 cells after 48 hrs by sulforhodamine B assay; details: HCT-15, 48 h; outline: as §3
[23] = tested on: UACC-62; assay: Growth inhibition of human UACC62 cells after 48 hrs by sulforhodamine B assay; details: UACC-62, 48 h; outline: as §4
[24] = tested on: NCI/ADR-RES; assay: Growth inhibition of human NCI/ADR-RES cells after 48 hrs by sulforhodamine B assay; outline: as §3
[25] = tested on: A498; assay: Growth inhibition of human A498 cells after 48 hrs by sulforhodamine B assay; details: A498, 48 h; outline: as §3
[26] = tested on: SNB-75; assay: Growth inhibition of human SNB75 cells after 48 hrs by sulforhodamine B assay; details: SNB-75, 48 h; outline: as §4
[27] = tested on: SF-539; assay: Growth inhibition of human SF539 cells after 48 hrs by sulforhodamine B assay; details: SF-539, 48 h; outline: as §3
[28] = tested on: COLO 205; assay: Growth inhibition of human COLO205 cells after 48 hrs by sulforhodamine B assay; details: COLO 205, 48 h; outline: as §3
[29] = tested on: OVCAR-3; assay: Growth inhibition of human OVCAR-3 cells after 48 hrs by sulforhodamine B assay; details: OVCAR-3, 48 h; outline: as §3
[30] = tested on: SN12C; assay: Growth inhibition of human SN12C cells after 48 hrs by sulforhodamine B assay; outline: as §4
[31] = tested on: SF-268; assay: Growth inhibition of human SF268 cells after 48 hrs by sulforhodamine B assay; details: SF-268, 48 h; outline: as §3

Q: For CC(NC(=O)Nc1nnc[nH]1)(C(F)(F)F)C(F)(F)F, which growth at 100 µM [1] is on record?
A: The growth at 100 µM was 98%.

Q: What about the growth at 100 µM [2] of the same compound?
A: Its growth at 100 µM is 111%.

Q: And the growth at 100 µM [3]?
A: Its growth at 100 µM is 111%.

Q: For CC(NC(=O)Nc1c(Cl)cc(Cl)cc1Cl)(C(F)(F)F)C(F)(F)F, which growth at 100 µM [1] is on record?
A: The growth at 100 µM was 89%.

Q: And the growth at 100 µM [2]?
A: Its growth at 100 µM is 96%.

Q: What about the growth at 100 µM [3] of the same compound?
A: The growth at 100 µM was 103%.

Q: For CCC(NC(=O)Nc1nnc[nH]1)(C(F)(F)F)C(F)(F)F, which growth at 100 µM [1] is on record?
A: The growth at 100 µM was 102%.

Q: What about the growth at 100 µM [2] of the same compound?
A: Its growth at 100 µM is 102%.

Q: And the growth at 100 µM [3]?
A: The growth at 100 µM was 86%.

Q: Which growth at 100 µM [1] does the source give for CCC(NC(=O)Nn1cnnc1)(C(F)(F)F)C(F)(F)F here?
A: Its growth at 100 µM is 84%.

Q: And the growth at 100 µM [2]?
A: The growth at 100 µM was 105%.

Q: And the growth at 100 µM [3]?
A: Its growth at 100 µM is 94%.

Q: For CCC(NC(=O)Nc1nc2ccccc2s1)(C(F)(F)F)C(F)(F)F, which GI50 [4] is on record?
A: The GI50 was 22.9 µM.

Q: And the GI50 [5]?
A: Its GI50 is 20 µM.

Q: And the GI50 [6]?
A: Its GI50 is 18.2 µM.

Q: And the GI50 [7]?
A: Its GI50 is 17.4 µM.

Q: What about the GI50 [8] of the same compound?
A: Its GI50 is 18.6 µM.

Q: What about the GI50 [9] of the same compound?
A: Its GI50 is 15.1 µM.

Q: And the GI50 [10]?
A: Its GI50 is 20 µM.

Q: And the GI50 [11]?
A: Its GI50 is 11.7 µM.

Q: What about the GI50 [12] of the same compound?
A: The GI50 was 15.8 µM.

Q: What about the GI50 [13] of the same compound?
A: Its GI50 is 20 µM.

Q: What about the GI50 [14] of the same compound?
A: Its GI50 is 18.2 µM.

Q: And the GI50 [15]?
A: Its GI50 is 15.8 µM.

Q: And the GI50 [16]?
A: The GI50 was 18.6 µM.

Q: And the GI50 [17]?
A: The GI50 was 15.8 µM.

Q: What about the GI50 [18] of the same compound?
A: Its GI50 is 17.8 µM.

Q: And the GI50 [19]?
A: The GI50 was 15.8 µM.

Q: Which GI50 [20] does the source give for CC(NC(=O)Nc1nc2ccccc2s1)(C(F)(F)F)C(F)(F)F here?
A: Its GI50 is > 100 µM.

Q: What about the GI50 [21] of the same compound?
A: The GI50 was 31.6 µM.

Q: And the GI50 [4]?
A: The GI50 was 21.9 µM.

Q: What about the GI50 [6] of the same compound?
A: Its GI50 is 50.1 µM.

Q: What about the GI50 [22] of the same compound?
A: Its GI50 is > 100 µM.

Q: What about the GI50 [7] of the same compound?
A: The GI50 was 42.7 µM.

Q: And the GI50 [8]?
A: The GI50 was 42.7 µM.

Q: What about the GI50 [9] of the same compound?
A: Its GI50 is 28.2 µM.

Q: And the GI50 [23]?
A: The GI50 was > 100 µM.

Q: What about the GI50 [11] of the same compound?
A: The GI50 was 25.7 µM.

Q: What about the GI50 [24] of the same compound?
A: Its GI50 is > 100 µM.

Q: What about the GI50 [14] of the same compound?
A: The GI50 was 56.2 µM.

Q: And the GI50 [25]?
A: Its GI50 is 100 µM.

Q: And the GI50 [16]?
A: Its GI50 is 33.9 µM.

Q: And the GI50 [18]?
A: The GI50 was 39.8 µM.

Q: Which results are given for CCC(NC(=O)Nc1c(Cl)cc(Cl)cc1Cl)(C(F)(F)F)C(F)(F)F?
A: growth at 100 µM [1]: 88%; growth at 100 µM [2]: 98%; growth at 100 µM [3]: 81%

Q: With CCC(NC(=O)Nc1c(Cl)cccc1Cl)(C(F)(F)F)C(F)(F)F as the compound, how does the growth at 100 µM [1] read?
A: Its growth at 100 µM is 75%.

Q: And the growth at 100 µM [2]?
A: The growth at 100 µM was 101%.

Q: What about the growth at 100 µM [3] of the same compound?
A: The growth at 100 µM was 79%.

Q: With CC(NC(=O)Nn1cnnc1)(C(F)(F)F)C(F)(F)F as the compound, how does the growth at 100 µM [1] read?
A: The growth at 100 µM was 81%.

Q: And the growth at 100 µM [2]?
A: Its growth at 100 µM is 105%.

Q: And the growth at 100 µM [3]?
A: The growth at 100 µM was 94%.

Q: With CC(NC(=O)Nc1c(Cl)cccc1Cl)(C(F)(F)F)C(F)(F)F as the compound, how does the growth at 100 µM [1] read?
A: Its growth at 100 µM is 82%.

Q: And the growth at 100 µM [2]?
A: The growth at 100 µM was 84%.

Q: And the growth at 100 µM [3]?
A: The growth at 100 µM was 85%.

Q: For O=c1[nH]cc(F)c(=O)[nH]1 [FLUOROURACIL], which GI50 [21] is on record?
A: The GI50 was 0.398 µM.

Q: What about the GI50 [4] of the same compound?
A: The GI50 was 0.562 µM.

Q: What about the GI50 [26] of the same compound?
A: The GI50 was 79.4 µM.

Q: What about the GI50 [27] of the same compound?
A: Its GI50 is 0.0631 µM.

Q: And the GI50 [6]?
A: Its GI50 is 1.38 µM.

Q: What about the GI50 [7] of the same compound?
A: The GI50 was 0.933 µM.

Q: What about the GI50 [8] of the same compound?
A: Its GI50 is 0.186 µM.

Q: And the GI50 [9]?
A: Its GI50 is 0.575 µM.

Q: And the GI50 [11]?
A: Its GI50 is 1.35 µM.

Q: And the GI50 [24]?
A: The GI50 was 0.316 µM.

Q: And the GI50 [14]?
A: The GI50 was 0.912 µM.

Q: And the GI50 [28]?
A: The GI50 was 0.158 µM.

Q: What about the GI50 [25] of the same compound?
A: The GI50 was 0.398 µM.

Q: What about the GI50 [16] of the same compound?
A: Its GI50 is 2 µM.

Q: And the GI50 [29]?
A: Its GI50 is 0.0158 µM.

Q: What about the GI50 [17] of the same compound?
A: The GI50 was 0.0794 µM.

Q: What about the GI50 [18] of the same compound?
A: Its GI50 is 1.82 µM.

Q: And the GI50 [30]?
A: The GI50 was 0.501 µM.

Q: And the GI50 [31]?
A: Its GI50 is 1.58 µM.
